# Bioassay records deposited in PubChem by several laboratories.
# Hits are enriched below; roughly 1.9% of the tested compounds scored in any of these assays.
# Runt-CBFb FRET – Runt domain-CBFb interaction inhibition | 220,000 tested, 0.46% active | Cerulean-Runt/Venus-CBFb FRET ratio 530/480, 1 h | inhibition, % at 20 µM | Q01196+Q13951;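 active = inhibition over about 50% at 20 µM in the single-dose screen, limit read from the data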;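 note: 0% = DMSO wells and 100% = excess unlabeled CBFb competitor control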
#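 Assay system: Cerulean-tagged RUNX1 Runt domain (FRET donor) fusion protein / Amount: 100 nM each of Venus-CBFb and Cerulean-Runt domain / Medium: Tris buffer pH 7.5 with salts and BSA / Also added: Venus-CBFb 100 nM / Schedule: 1 h complex formation plus 1 h compound treatment, room temperature / Signal: FRET fluorescence / Read-out: loss of energy transfer signal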
# Hck-Nef inh – inhibitors of human Hck kinase activated by Nef. Recombinant Hck-YEEI plus Nef, Z-Lyte FRET kinase assay. P08631. inhibition, % at 20 µM. AID 463187. 220,000 tested, 0.68% active;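 active = Hck-Nef kinase inhibition above about 50%, limit read from the data; inactive = inhibition below that limit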;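 note: 0% = DMSO with Hck plus Nef and 100% = Hck alone without Nef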
# Target sequence (P08631 whole entry, looked up): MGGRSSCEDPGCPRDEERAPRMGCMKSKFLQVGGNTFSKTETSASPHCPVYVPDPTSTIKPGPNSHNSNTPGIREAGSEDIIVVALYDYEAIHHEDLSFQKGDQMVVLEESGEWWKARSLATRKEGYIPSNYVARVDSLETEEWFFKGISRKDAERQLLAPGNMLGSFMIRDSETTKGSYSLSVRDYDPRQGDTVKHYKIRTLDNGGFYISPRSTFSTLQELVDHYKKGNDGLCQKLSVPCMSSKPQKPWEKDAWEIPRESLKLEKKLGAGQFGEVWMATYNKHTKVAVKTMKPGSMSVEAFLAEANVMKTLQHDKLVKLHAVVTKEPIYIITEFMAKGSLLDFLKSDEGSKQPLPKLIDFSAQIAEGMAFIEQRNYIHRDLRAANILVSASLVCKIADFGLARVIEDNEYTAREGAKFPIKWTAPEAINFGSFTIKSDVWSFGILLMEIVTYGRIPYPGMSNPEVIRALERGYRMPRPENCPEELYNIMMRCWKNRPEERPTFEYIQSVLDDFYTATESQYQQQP
# RanGTP-Impb inh – disruptors of Ran-importin-beta complex formation – biochemical, FRET, CFP-Ran, YFP-importin-beta, homogeneous, primary screen. cell-free CFP-Ran/YFP-importin-beta FRET ratio. inhibition, % (test concentration not listed). AID 2216. 300,000 tested, 1.1% active;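 active = more than half of the replicate wells show a fall in the fluorescence ratio signal beyond about 16%, limit read from the data, passing the limit was not always enough; inconclusive = exactly half of the replicate wells pass the set limit; inactive = fewer than half of replicates pass the limit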;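 note: 0% = DMSO wells and 100% = Ran loaded with GDP instead of GTP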
# Runt-SMMHC FRET – Runt domain-CBFb-SMMHC interaction inhibition. Q01196+Q13951. Cerulean-Runt/Venus-CBFb-SMMHC FRET ratio 530/480, 1 h. inhibition, % at 20 µM. 220,000 tested, 0.74% active;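 active = mean inhibition across duplicate retests at 20 µM reaching about 50%, limit read from the data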;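 note: 0% = DMSO wells and 100% = wells with excess untagged CBFb-SMMHC; inhibitors lower the FRET ratio by blocking Runt binding to CBFb-SMMHC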
# Hck-Nef confirm – confirmation of Hck-Nef kinase inhibitors; shares compounds with Hck-Nef inh; Recombinant Hck-YEEI:Nef, Z-Lyte FRET kinase assay; calls only at 10 µM; 1,300 tested, 28% active; AID 463188;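 active = average inhibition of at least 50%, with Z-scores no higher than 3 in both the phospho-tyrosine peptide and fluorescence counterscreens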
# Starred values were filed as active, the others as inactive; i = inactive; ? = inconclusive; . = not tested or not shown; + = active, no number.
SMILES,Runt-CBFb FRET,Hck-Nef inh,RanGTP-Impb inh,Runt-SMMHC FRET,Hck-Nef confirm
CCCn1c(NC(=O)c2ccc(Cl)c(S(=O)(=O)N3CCCC3)c2)nc2ccccc21,1,73*,-1,4,+
Cn1c(=O)cc(OCC(=O)NCc2ccccn2)c2ccccc21,0,2,2,-9,.
CC(=O)Nc1sc(N/N=C\c2ccccc2)nc1-c1cccs1,12,14,4,-3,.
COC(=O)c1ccc(NC(=O)CN2CCN(CCO)CC2)cc1,.,.,3,.,.
O=c1[nH]c2ccc(N=Cc3c(O)ccc4cc(Br)ccc34)cc2[nH]1,-9,63*,?,26,+
O=C(N=Nc1c(O)n(C2OC(=O)c3ccccc32)c2ccccc12)c1ccco1 (stereo unspecified),-8,65*,3,-3,i
COc1ccc(C2SCC(=O)N2Cc2ccccc2)cc1 (stereo unspecified),.,.,2,.,.
CC(C)n1cnc2c(Nc3cccc(F)c3)nc(NCCO)nc21,3,97*,1,0,+
CC(=O)OCC1OC(OCc2cn(C[C@H]3CC[C@H](Cn4cc(COC5OC(COC(C)=O)C(OC(C)=O)C(OC(C)=O)C5OC(C)=O)nn4)O3)nn2)C(OC(C)=O)C(OC(C)=O)C1OC(C)=O (stereo partly specified),.,.,10,.,.
CC(=O)C1C(c2ccc3ncccc3c2)NC(=O)NC1(O)C(F)(F)F (stereo unspecified),0,52*,-1,-1,i
CC(=O)Nc1sc(N/N=C/c2ccc(O)cc2)nc1-c1ccc(C)cc1,7,69*,0,0,i
C=CCNC(=O)/C(C#N)=C/c1c(N2CC(C)OC(C)C2)nc2ccccn2c1=O (stereo unspecified),4,10,42*,77*,.
Cc1cc(NC(=O)c2ccc(S(=O)(=O)N3CCc4ccccc43)cc2)no1,-7,52*,?,-5,i
COCCN=c1scc(-c2ccco2)n1/N=C/c1ccc(O)c(O)c1O,39,59*,.,19,+
CC(=O)COc1nc2c(c(-c3ccco3)c1C#N)CCc1ccccc1-2,5,56*,11,3,i
COc1ccc(C(=O)n2cnc3ccccc32)cc1,.,.,-2,.,.
Cc1ccc(-c2cc(C(=O)Nc3sc4c(c3C(=O)NCc3ccco3)CCC4)[nH]n2)c(O)c1,-8,3,?,-19,.
Cc1ccc(F)cc1CNC(=O)C1CCC(=O)N(CCCN2CCCC2=O)C1 (stereo unspecified),.,.,-3,.,.
COC(=O)c1c(NC(=O)COC(=O)c2ccc(NC(=O)CC#N)cc2)sc2c1CCCCC2,-2,113*,-4,-18,+
c1ccc(-c2nccc(-c3ccc(-n4cnc5ccccc54)cc3)n2)cc1,-3,102*,-6,-4,i
CCN1CCN(Cc2ccc(NC(=O)c3ccc(C)c(NC(=O)c4ccnnc4)c3)cc2C(F)(F)F)CC1,2,55*,0,1,i
CCOC(=O)c1c(NC(=O)N/N=C/c2ccc(O)c(OC)c2)sc(C(C)=O)c1C,5,61*,-5,-6,i
CCOc1ccc(-c2ccc(C=O)o2)c([N+](=O)[O-])c1,6,100*,3,1,i
COc1cccc(CN2CCNC(=O)C2CC(=O)N(C)C2CCCCC2)c1 (stereo unspecified),.,.,-2,.,.
O=S(=O)(O)c1cccc(N=Nc2c(O)ccc3ccccc23)c1,-5,85*,-6,-195,+
SMILES,Runt-CBFb FRET,Hck-Nef inh,RanGTP-Impb inh,Runt-SMMHC FRET,Hck-Nef confirm
COc1ccc(OCc2csc(N)n2)cc1,1,7,1,-4,.
O=C(CN1C(=O)NC2(CCCC2)C1=O)N1CCN(S(=O)(=O)c2ccc(Cl)c(C(F)(F)F)c2)CC1,.,.,-4,.,.
O=C(Nc1cccc(-c2nc3ccccc3[nH]2)c1)c1cccc(NC(=O)c2ccco2)c1,-6,74*,5,-5,+
Cc1ccccc1OCC(=O)NCC(=O)OCc1ccc(Br)cc1,.,.,0,.,.
O=C(N/N=C/c1sc2ccccc2c1O)c1cccc2ccccc12,-7,2,7,-19,.
COC(=O)c1sccc1NC(=O)c1ccc(Cl)s1,0,8,-4,-2,.
COc1cc2nc(SCC(=O)NCc3ccco3)n(Cc3ccc(Cl)cc3)c(=O)c2cc1OC,-1,100*,3,-7,+
O=C(/C=C/c1ccc(Br)o1)Nc1nnc(C2CC2)s1,25,57*,-3,-1,+
CC(=O)c1c(C)[nH]c(C(=O)CSc2nnc(-c3ccccc3)n2Cc2ccc3c(c2)OCO3)c1C,-3,64*,3,0,i
CCN1/C(=C\C=C2\C(=O)N(C)C(=S)N2C)Sc2ccccc21,15,72*,0,5,i
CC(C)(CN1CCCC1)NS(=O)(=O)c1ccccc1,.,.,8,.,.
CCOC(=O)c1ccc(Nc2nnc(C)c3ccccc23)cc1,3,21,2,5,.
Cc1ccc(-c2cc(C(F)F)n3ncc(C(=O)NCc4ccco4)c3n2)cc1,-11,58*,.,-28,i
Cc1ccc2nc(NC(=O)C3CCCN3C(=O)OC(C)(C)C)sc2c1 (stereo unspecified),-1,15,-2,-1,.
Cc1cc(C)cc(NC(=O)CSCc2cc(=O)n3ccsc3n2)c1,.,.,-1,.,.
O=C1CC(c2ccccc2)CN1C(=O)c1cccnc1 (stereo unspecified),1,15,-3,-1,.
COc1ccc(Nc2n[nH]c(N)c2C(N)=O)cc1,0,65*,0,2,i
Cc1ccc(CN2C(=O)N/C(=C\c3ccc(-c4ccc(C(=O)O)cc4C)o3)C2=O)cc1,110*,60*,.,84*,i
Cc1cc(C)n(-c2cccc(CN(C)Cc3nc(-c4cnccn4)no3)c2)n1,-1,12,?,-3,.
COc1cc(/C=C2\SC(=O)N(Cc3ccc(F)cc3)C2=O)cc([N+](=O)[O-])c1O,0,26,-5,-13,.
Cc1ccc(O)c(N=Cc2cc(Cc3ccccc3)cc([N+](=O)[O-])c2O)c1,15,62*,-1,-15,i
Cc1cccc(NC(=O)CSCC(=O)NCc2ccco2)c1,.,.,-3,.,.
O=S(=O)(Cc1ccc(Cl)cc1)N1CCN(Cc2ccc3c(c2)OCO3)CC1,0,10,6,-1,.
CC(C)C(=O)Nc1cc2c3c(c1)CCN3C(=O)CC2,.,.,3,.,.
O=C1CSC(=S)N1/N=C/c1ccc(O)c(O)c1O,39,79*,10,43,+
COc1ccc2nc(C)cc(SCC(=O)N/N=C/c3cccc4ccccc34)c2c1,-4,91*,3,-11,i
CCOC(=O)c1cc(S(=O)(=O)NC2CCC(C)CC2)cn1C (stereo unspecified),.,.,2,.,.
